Reference: PMC6334763 (Archives of biochemistry and biophysics, 2018)
Where two headings read alike, the source gives them in different places.

Tests used:
Bm-iAANAT3 [1] = molecular target: T1, Bm-iAANAT3 (Bombyx mori, UniProt D7EZJ9); assay: Steady-state kinetic characterization with Ellman's reagent; format: biochemical; settings: for kcat: 300 mM Tris pH 8.0
Bm-iAANAT3 [2] = molecular target: T1, Bm-iAANAT3; settings: cited from earlier work
Bm-iAANAT3 [3] = molecular target: T1, Bm-iAANAT3; assay: Dead-end and product inhibition analysis; format: biochemical; settings: for inhibition pattern vs. acetyl-CoA: acetyl-CoA varied, tryptamine fixed; for inhibition pattern vs. tryptamine: tryptamine varied, acetyl-CoA fixed
Outline: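 Same Ni-purified Bm-iAANAT3. Initial velocities were measured at several fixed inhibitor levels: oleoyl-CoA at 0, 250 and 500 nM; tyrosol at 0, 150 and 300 μM. In one series, tryptamine was held at 100 μM while acetyl-CoA was varied at 10, 25, 50 and 100 μM. In the other, acetyl-CoA was held at 100 μM while tryptamine was varied at 50, 100, 150 and 300 μM.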

Bm-iAANAT3 [4] = molecular target: T1, Bm-iAANAT3; assay: Activity-based substrate screening; format: biochemical; settings: rate of CoA-SH release above enzyme-independent acyl-CoA hydrolysis
Outline: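 Enzyme: Bm-iAANAT3 expressed from pET28a in E. coli BL-21(DE3), induced with 1.0 mM IPTG for 4 h at 37°C, and Ni-chelate purified. Acetyl-CoA or oleoyl-CoA at 500 μM was tested separately against pooled amines, each at 20 mM or 60 mM, in 300 mM Tris pH 8.0 with 150 μM DTNB. Initial rates came from CoA release at 412 nm (ε₄₁₂ = 13,600 M⁻¹ cm⁻¹), minus background thioester hydrolysis.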

[5] = molecular target: T2, E27A mutant of Bm-iAANAT3 (Bombyx mori, UniProt D7EZJ9, E27A); assay: Steady-state kinetic constants of the E27A mutant; format: biochemical; settings: E27A mutant compared with wild-type Bm-iAANAT3
T2 sequence (D7EZJ9 1-213 E27A): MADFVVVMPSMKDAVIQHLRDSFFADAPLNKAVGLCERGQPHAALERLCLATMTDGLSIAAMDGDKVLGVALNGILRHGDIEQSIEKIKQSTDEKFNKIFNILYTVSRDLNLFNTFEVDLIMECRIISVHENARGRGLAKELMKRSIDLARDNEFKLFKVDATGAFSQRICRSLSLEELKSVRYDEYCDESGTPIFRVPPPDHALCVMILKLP

[6] = substrate: NCCc1c[nH]c2ccccc12; assay: Steady-state kinetic constants of the E27A mutant; format: biochemical, Bombyx mori; settings: other: E27A mutant; named substrate varied; pH 8.0
[7] = substrate: CC(=O)SCCNC(=O)CCNC(=O)[C@H](O)C(C)(C)COP(=O)(O)OP(=O)(O)OC[C@H]1O[C@@H](n2cnc3c(N)ncnc32)[C@H](O)[C@@H]1OP(=O)(O)O; assay: Steady-state kinetic constants of the E27A mutant; format: biochemical, Bombyx mori; settings: other: E27A mutant; named substrate varied; pH 8.0
[8] = acyl-CoA substrate varied, 8.0 mM tryptamine, 22°C
[9] = amine substrate varied, 500 μM acetyl-CoA, 22°C
[10] = amine substrate varied, 500 μM acetyl-CoA, 22°C, 300 mM Tris pH 8.0, 150 μM DTNB
[11] = binding to free Bm-iAANAT3, ITC and/or NMR

**Q.** With `CCCCCCCC(=O)SCCNC(=O)CCNC(=O)[C@H](O)C(C)(C)COP(=O)(O)OP(=O)(O)OC[C@H]1O[C@@H](n2cnc3c(N)ncnc32)[C@H](O)[C@@H]1OP(=O)(O)O` [octanoyl-CoA] as the molecule, how does the kcat (Bm-iAANAT3 [1]; [8]) read?
**A.** 0.36 ± 0.005 s⁻¹

**Q.** Which results are given for `NC[C@H](O)c1ccc(O)c(O)c1` [Norepinephrine]?
**A.** kcat (Bm-iAANAT3 [1]; [9]): 5.3 ± 0.07 s⁻¹; Km (Bm-iAANAT3 [1]; [10]): 0.14 ± 0.0086 mM

**Q.** What does the source list for `NCCc1ccc(O)c(O)c1` [Dopamine]?
**A.** kcat (Bm-iAANAT3 [1]; [9]): 55 ± 1.1 s⁻¹; Km (Bm-iAANAT3 [1]; [10]): 0.33 ± 0.023 mM

**Q.** Which results are given for `CC(=O)SCCNC(=O)CCNC(=O)[C@H](O)C(C)(C)COP(=O)(O)OP(=O)(O)OC[C@H]1O[C@@H](n2cnc3c(N)ncnc32)[C@H](O)[C@@H]1OP(=O)(O)O` [acetyl-CoA]?
**A.** Kd (Bm-iAANAT3 [2]; [11]): 0.7 µM; kcat (Bm-iAANAT3 [1]; [8]): 64 ± 0.7 s⁻¹

**Q.** Which kcat (Bm-iAANAT3 [1]; [9]) does the source give for `NCCc1ccc(O)cc1` [Tyramine] here?
**A.** 27 ± 0.6 s⁻¹

**Q.** And the Km (Bm-iAANAT3 [1]; [10])?
**A.** 0.063 ± 0.0067 mM

**Q.** For `CCCCCCCCCC(=O)SCCNC(=O)CCNC(=O)[C@H](O)C(C)(C)COP(=O)(O)OP(=O)(O)OC[C@H]1O[C@@H](n2cnc3c(N)ncnc32)[C@H](O)[C@@H]1OP(=O)(O)O` [decanoyl-CoA], which kcat (Bm-iAANAT3 [1]; [8]) is on record?
**A.** 0.05 ± 0.004 s⁻¹

**Q.** What does the source list for `CC(=O)NCCc1c[nH]c2ccccc12` [N-acetyltryptamine]?
**A.** effect of added CoA-SH on binding (Bm-iAANAT3 [2]; addition of CoA-SH): not affected; effect of added acetyl-CoA on binding (Bm-iAANAT3 [2]; addition of acetyl-CoA): eliminated; Kd (Bm-iAANAT3 [2]; [11]): 12 ± 3 µM; inhibition pattern vs. acetyl-CoA (Bm-iAANAT3 [3]): competitive; inhibition pattern vs. tryptamine (Bm-iAANAT3 [3]): noncompetitive

**Q.** Which Ki (Bm-iAANAT3 [3]; Ki,i, uncompetitive vs. acetyl-CoA (varied), tryptamine fixed at 100 μM) does the source give for `OCCc1ccc(O)cc1` [tyrosol] here?
**A.** 230 ± 10 µM

**Q.** What about the Ki (Bm-iAANAT3 [3]; Ki,s, competitive vs. tryptamine (varied), acetyl-CoA fixed at 100 μM) of the same molecule?
**A.** 90 ± 10 µM

**Q.** What about the “inhibition pattern vs. acetyl-CoA” value (Bm-iAANAT3 [3]) of the same molecule?
**A.** uncompetitive

**Q.** And the “inhibition pattern vs. tryptamine” value (Bm-iAANAT3 [3])?
**A.** competitive

**Q.** What does the source list for `CCCCCCCC/C=C\CCCCCCCC(=O)SCCNC(=O)CCNC(=O)[C@H](O)C(C)(C)COP(=O)(O)OP(=O)(O)OC[C@H]1O[C@@H](n2cnc3c(N)ncnc32)[C@H](O)[C@@H]1OP(=O)(O)O` [oleoyl-CoA]?
**A.** substrate activity as acyl-CoA donor (Bm-iAANAT3 [4]): no initial velocity increase; inhibition pattern vs. acetyl-CoA (Bm-iAANAT3 [3]): competitive; Ki (Bm-iAANAT3 [3]; read-out: Ki,s, competitive vs. acetyl-CoA (varied), tryptamine fixed at 100 μM): 0.22 ± 0.02 µM; inhibition pattern vs. tryptamine (Bm-iAANAT3 [3]): noncompetitive

**Q.** Which results are given for `NCCc1c[nH]c2ccccc12` [Tryptamine]?
**A.** Kd (Bm-iAANAT3 [2]; [11]): 220 ± 8 µM; fold increase in Km, E27A mutant vs wild-type [5]: 100 fold

**Q.** Which kcat (Bm-iAANAT3 [1]; [8]) does the source give for `CCCC(=O)SCCNC(=O)CCNC(=O)[C@H](O)C(C)(C)COP(=O)(O)OP(=O)(O)OC[C@H]1O[C@@H](n2cnc3c(N)ncnc32)[C@H](O)[C@@H]1OP(=O)(O)O` [Butyryl, buytryl-CoA] here?
**A.** 4.0 ± 0.04 s⁻¹

**Q.** What does the source list for `NCCc1c[nH]cn1` [Histamine]?
**A.** kcat (Bm-iAANAT3 [1]; [9]): 33 ± 0.68 s⁻¹; Km (Bm-iAANAT3 [1]; [10]): 1.7 ± 0.098 mM; Km (Bm-iAANAT3 [1]; amine substrate, as given in the text in mM, 500 μM acetyl-CoA): 1.7 ± 0.1 mM

**Q.** For `CCCCCC(=O)SCCNC(=O)CCNC(=O)C(O)C(C)(C)COP(=O)(O)OP(=O)(O)OC[C@H]1O[C@@H](n2cnc3c(N)ncnc32)[C@H](O)[C@@H]1OP(=O)(O)O` (stereo partly shown) [hexanoyl-CoA], which kcat (Bm-iAANAT3 [1]; [8]) is on record?
**A.** 1.3 ± 0.01 s⁻¹

**Q.** Which Kd (Bm-iAANAT3 [2]; [11]) does the source give for `CC(C)(COP(=O)(O)OP(=O)(O)OC[C@H]1O[C@@H](n2cnc3c(N)ncnc32)[C@H](O)[C@@H]1OP(=O)(O)O)[C@@H](O)C(=O)NCCC(=O)NCCS` [CoA-SH] here?
**A.** 30 ± 1 µM

**Q.** For `OCCc1c[nH]c2ccccc12` [tryptophol], which Kd (Bm-iAANAT3 [2]; [11]) is on record?
**A.** 230 ± 12 µM

**Q.** What about the Kd (Bm-iAANAT3 [2]; in the presence of acetyl-CoA) of the same molecule?
**A.** 50 ± 2 µM

**Q.** Which results are given for `CC(C)(COP(=O)(O)OP(=O)(O)OC[C@H]1O[C@@H](n2cnc3c(N)ncnc32)[C@H](O)[C@@H]1OP(=O)(O)O)[C@@H](O)C(=O)NCCC(=O)NCCSC(=O)CC(=O)O` [malonyl-CoA]?
**A.** substrate activity as acyl-CoA donor (Bm-iAANAT3 [4]): is a substrate; kcat (Bm-iAANAT3 [1]; [8]): 13 ± 1.5 s⁻¹; fold lower (kcat/Km) than (kcat/Km) of decanoyl-CoA (Bm-iAANAT3 [1]; acyl-CoA substrates, 8.0 mM tryptamine): ~ 6 fold

B1: E27A mutant of Bm-iAANAT3 (Bombyx mori; E27A) (protein)
chain: MADFVVVMPSMKDAVIQHLRDSFFADAPLNKAVGLCERGQPHAALERLCLATMTDGLSIAAMDGDKVLGVALNGILRHGDIEQSIEKIKQSTDEKFNKIFNILYTVSRDLNLFNTFEVDLIMECRIISVHENARGRGLAKELMKRSIDLARDNEFKLFKVDATGAFSQRICRSLSLEELKSVRYDEYCDESGTPIFRVPPPDHALCVMILKLP
**Q.** For B1, which Km [6] is on record?
**A.** 9.4 ± 0.99 mM

**Q.** And the kcat [6]?
**A.** 8.0 ± 0.3 × 10 s^−1

**Q.** What about the Km [7] of the same molecule?
**A.** 20 ± 2.2 µM

**Q.** What about the kcat [7] of the same molecule?
**A.** 4.0 ± 0.09 × 10^−2 s^−1
